Data set [1] in a line: Drug degradation in mouse at 10 mg/kg, po. It is filed as ADME, organism-based. To be noted: in vivo. The gist of the method: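 Mice with acute peritonitis dosed orally at 10 mg/kg; plasma compound and metabolite concentrations measured 90 min after administration from extracted chromatograms; n = 8 mice.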
A short description of data set [2]: Drug concentration in plasma of CD-1 mouse at 30 mg/kg, po after 30 mins. It is filed as ADME, organism-based. In outline: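 Oral dosing at 30 mg/kg in zymosan peritonitis; mice killed 30 min after zymosan injection. Compound concentrations measured in plasma and in peritoneal exudate.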
Data set [3] in a line: Drug metabolism in human liver-on-chip assessed as compound conjugation with sulfate incubated for 48 hrs by UPLC-MS/MS analysis. It is filed as ADME, tissue-based. The gist of the method:
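Liver-on-chip built from differentiated HepaRG cells (hepatocyte-like and biliary-like) with a HUVEC endothelial layer. Loaded with compound at 1 μM and incubated 48 h; compound and metabolites quantified from extracted chromatograms; n = 3 independent experiments.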

Data set [4] is described as follows: Antioxidant activity assessed as DPPH radical scavenging activity at 0.1 to 10 uM incubated for 30 mins by microplate reader based assay. The data set is classed as functional. To be noted: dose 0.1-10 µM. In outline: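 Compound incubated with DPPH (50 mM, as printed) in ethanol for 30 min, then absorbance read at 520 nm. Ascorbic acid at 25 μM used as positive control; n = 4 independent experiments.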
Background: Loss of DPPH colour is used to gauge radical scavenging.

The target in data set [5] is T1, Polyunsaturated fatty acid lipoxygenase ALOX12 (Homo sapiens) (UniProt P18054).
T1 sequence (whole entry): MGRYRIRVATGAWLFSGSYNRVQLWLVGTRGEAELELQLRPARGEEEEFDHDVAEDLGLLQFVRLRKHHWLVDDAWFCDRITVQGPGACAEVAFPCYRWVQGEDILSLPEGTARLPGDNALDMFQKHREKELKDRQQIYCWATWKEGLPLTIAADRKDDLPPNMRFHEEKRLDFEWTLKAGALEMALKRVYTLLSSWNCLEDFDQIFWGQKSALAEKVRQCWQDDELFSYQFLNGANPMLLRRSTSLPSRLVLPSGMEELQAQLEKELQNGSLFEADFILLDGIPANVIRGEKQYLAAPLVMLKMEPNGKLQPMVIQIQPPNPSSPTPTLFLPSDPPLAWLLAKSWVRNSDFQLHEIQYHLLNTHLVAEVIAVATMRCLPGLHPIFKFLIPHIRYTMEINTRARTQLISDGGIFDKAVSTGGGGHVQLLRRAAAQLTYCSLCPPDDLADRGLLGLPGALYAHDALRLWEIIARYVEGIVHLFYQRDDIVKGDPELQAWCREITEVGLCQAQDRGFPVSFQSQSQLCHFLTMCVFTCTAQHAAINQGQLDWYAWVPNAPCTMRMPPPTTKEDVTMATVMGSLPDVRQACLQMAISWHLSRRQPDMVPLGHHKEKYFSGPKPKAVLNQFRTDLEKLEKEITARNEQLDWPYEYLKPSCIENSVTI
Briefly: Inhibition of 12-LOX in human PMNL assessed as reduction in 12-LOX product formation at 10 uM treated with AA and A23187 by RP-HPLC method. The data set is classed as tissue-based.

The target of data set [6] is T2, Polyunsaturated fatty acid lipoxygenase ALOX15 (Homo sapiens) (UniProt P16050).
T2 sequence (whole entry): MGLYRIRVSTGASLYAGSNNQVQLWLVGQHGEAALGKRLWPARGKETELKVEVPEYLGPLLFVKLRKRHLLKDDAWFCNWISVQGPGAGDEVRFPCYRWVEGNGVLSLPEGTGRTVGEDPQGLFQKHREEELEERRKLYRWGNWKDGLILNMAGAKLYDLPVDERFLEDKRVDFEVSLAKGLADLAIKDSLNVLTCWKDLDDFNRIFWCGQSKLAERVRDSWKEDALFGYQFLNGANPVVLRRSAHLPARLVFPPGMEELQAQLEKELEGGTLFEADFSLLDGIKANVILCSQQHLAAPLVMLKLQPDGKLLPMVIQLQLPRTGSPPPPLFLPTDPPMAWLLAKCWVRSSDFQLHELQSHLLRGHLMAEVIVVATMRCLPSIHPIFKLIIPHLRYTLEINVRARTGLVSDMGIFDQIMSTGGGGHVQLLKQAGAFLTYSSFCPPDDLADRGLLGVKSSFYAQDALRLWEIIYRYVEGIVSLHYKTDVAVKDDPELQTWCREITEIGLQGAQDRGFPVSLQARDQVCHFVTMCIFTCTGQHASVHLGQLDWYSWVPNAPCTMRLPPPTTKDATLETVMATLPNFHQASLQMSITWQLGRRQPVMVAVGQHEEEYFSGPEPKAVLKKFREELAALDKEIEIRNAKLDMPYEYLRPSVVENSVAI
Briefly: Inhibition of 15-LOX in human PMNL assessed as reduction in 15-LOX product formation at 10 uM treated with AA and A23187 by RP-HPLC method. The data set is classed as tissue-based.

In data set [7] the target is T3, Prostaglandin G/H synthase 1 (Ovis aries) (UniProt P05979).
T3 sequence (whole entry): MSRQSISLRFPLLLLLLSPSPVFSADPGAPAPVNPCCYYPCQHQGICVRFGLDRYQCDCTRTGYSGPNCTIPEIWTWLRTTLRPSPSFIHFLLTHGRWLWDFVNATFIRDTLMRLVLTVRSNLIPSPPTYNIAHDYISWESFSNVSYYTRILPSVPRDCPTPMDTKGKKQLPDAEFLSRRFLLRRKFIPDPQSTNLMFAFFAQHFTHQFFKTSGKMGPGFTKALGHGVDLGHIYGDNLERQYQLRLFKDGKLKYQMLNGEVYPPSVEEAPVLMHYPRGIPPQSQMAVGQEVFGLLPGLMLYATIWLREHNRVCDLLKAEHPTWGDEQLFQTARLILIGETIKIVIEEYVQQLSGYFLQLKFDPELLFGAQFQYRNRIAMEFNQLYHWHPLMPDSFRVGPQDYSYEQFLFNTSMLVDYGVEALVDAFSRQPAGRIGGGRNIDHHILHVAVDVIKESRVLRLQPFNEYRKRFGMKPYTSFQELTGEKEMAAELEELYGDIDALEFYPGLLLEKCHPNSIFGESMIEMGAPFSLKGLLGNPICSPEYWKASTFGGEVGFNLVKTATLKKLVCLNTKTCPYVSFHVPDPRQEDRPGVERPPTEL
As to the kind of experiment: Inhibition of ovine COX-1 assessed as reduction in 12-HHT formation at 10 uM using arachidonic acid as substrate preincubated for 6 mins followed by substrate addition by RPL-HPLC method.

The nature of data set [8]: Cytotoxicity against human PBMC assessed as reduction in metabolic activity at <=1 uM after 2 to 24 hrs by MTT assay. To be noted: time 2-24 hrs. The gist of the method:
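PBMC at 2 × 10^6/mL in monocyte medium treated 2 or 24 h at 37 °C, 5% CO2, with 0.1% DMSO vehicle. MTT added for 4 h in the dark, formazan solubilized in SDS/HCl, absorbance read at 570 nm.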
A general note: Formazan colour is commonly taken as a measure of viable cells.

Data set [9] deals with Monocyte. Briefly: Cytotoxicity against human monocytes assessed as reduction in LDH release at <=1 uM after 2 to 24 hrs by CytoTox96 nonradioactive assay. The data set is classed as cell-based. To be noted: time 2-24 hrs. In outline:
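Monocytes at 4 × 10^5/mL in monocyte medium treated 2 or 24 h at 37 °C, 5% CO2, with 0.1% DMSO vehicle. LDH release measured by CytoTox 96 kit, with Triton X-100 (0.8%) defining maximum release.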
For orientation: LDH leaks from cells whose membrane has failed.

Active and inactive are the calls of the source. No cut-off for these calls is given here.

As for `C/C(=C\CC/C(C)=C/CC[C@]1(C)CCc2c(C)c(O)c(C)c(C)c2O1)CCC=C(CO)CO`, the Stabilty entry in data set [1] is “Stable”. This compound showed a concentration at 0.5 h in data set [2] of 20 nM. In data set [3], the Drug metabolism result is given as “Metabolite_Detected”. Further, the result in data set [4] was inactive. Further, the inhibition result in data set [5], in data set [6] and in data set [7] was “inactive” in each case. Moreover, the Activity result in [8] and in [9] was “Non-Toxic” in each case.

The values above are taken from ChEMBL document CHEMBL4834471 (J Med Chem, 2021).
